Assay results reported in ChEMBL document CHEMBL1649157, “Intracellular activity of antibiotics against Staphylococcus aureus in a mouse peritonitis model” (Antimicrob Agents Chemother, 2009).
≈ marks a conversion by molar mass, not a printed value. Calls of active or inactive are those of the source. The calls are words filed in the database; no cut-off is given here.

What was measured:
Staphylococcus aureus [1] = assay: Bacteriostatic activity against Staphylococcus aureus E19977 assessed as log reduction in cfu at 0.5 mg/liter upto 8 hrs by time-kill study; type: functional, organism-based
Staphylococcus aureus [2] = assay: Bactericidal activity against Staphylococcus aureus E19977 assessed as log reduction in cfu at 9 mg/liter after 24 hrs by time-kill study; type: functional, organism-based
Summary of the method: (§1)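 In vitro kinetic model simulating antibiotic elimination without inoculum change. Exponential-phase E19977 was added at a final 10^6.3 CFU/ml. Starting drug concentration matched the human free peak, with the human half-life simulated. Samples were plated on 5% blood agar at 0, 2, 4, 6, 8, 12 and 24 h, with growth controls in each run. Results are shown as mean and range, n = 2.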

Staphylococcus aureus [3] = assay: Bactericidal activity against Staphylococcus aureus E19977 assessed as log reduction in cfu at 2 mg/liter after 24 hrs by time-kill study; type: functional, organism-based; summary of the method: as §1
Staphylococcus aureus [4] = assay: Bactericidal activity against Staphylococcus aureus E19977 assessed as log reduction in cfu at 1.5 mg/liter after 24 hrs by time-kill study; type: functional, organism-based; summary of the method: as §1
Staphylococcus aureus [5] = assay: Bactericidal activity against Staphylococcus aureus E19977 assessed as log reduction in cfu at 20 mg/liter after 24 hrs by time-kill study; type: functional, organism-based; summary of the method: as §1
Staphylococcus aureus [6] = assay: Bactericidal activity against Staphylococcus aureus E19977 assessed as log reduction in cfu at 0.5 mg/liter after 24 hrs by time-kill study; type: functional, organism-based; summary of the method: as §1
Staphylococcus aureus [7] = assay: Antibacterial activity against Staphylococcus aureus E19977 infected in NMRI mouse assessed as log reduction in bacterial cfu in peritoneum at 1 mg/kg, sc administered 2 hrs after infection measured after 4 hrs; type: functional, organism-based; design: dose 1 mg/kg
Summary of the method: (§2)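 Female NMRI mice (25–30 g) were infected i.p. with 0.5 ml of 10^7.7 CFU/ml in 5% mucin. […] Pooled washes were split into total, extracellular and intracellular fractions by 300 × g spin, lysostaphin, HBSS washes and water lysis. Counts were compared with untreated mice.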

Staphylococcus aureus [8] = assay: Antibacterial activity against Staphylococcus aureus E19977 infected in NMRI mouse assessed as log reduction in intracellular bacterial cfu in peritoneum at 1 mg/kg, sc administered 2 hrs after infection measured after 4 hrs; type: functional, organism-based; design: dose 1 mg/kg; summary of the method: as §2
Staphylococcus aureus [9] = assay: Antibacterial activity against Staphylococcus aureus E19977 infected in NMRI mouse assessed as log reduction in extracellular bacterial cfu in peritoneum at 1 mg/kg, sc administered 2 hrs after infection measured after 4 hrs; type: functional, organism-based; design: dose 1 mg/kg; summary of the method: as §2
Staphylococcus aureus [10] = assay: Antibacterial activity against Staphylococcus aureus E19977 by Etest; type: functional
[11] = Cmax in human at 1000 mg, po; type: ADME, organism-based; design: dose 1000 mg, route oral; conditions: in vivo
Serum [12] = assay: Protein binding in human serum at 1000 mg, po; type: ADME, organism-based; conditions: in vivo
[13] = Half life in human at 1000 mg, po; type: ADME, organism-based; conditions: in vivo
Staphylococcus aureus [14] = assay: Bactericidal activity against Staphylococcus aureus E19977 assessed as log reduction in cfu at 2 mg/liter after 12 hrs by time-kill study; type: functional
Summary of the method: (§3)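 Clinical bacteremia isolate (penicillin-resistant, methicillin-susceptible). Exponential-phase bacteria were placed in an in vitro kinetic model that simulates drug elimination without changing the inoculum. The starting drug level matched the human free peak serum concentration after a single dose, with simulated human elimination half-life. Samples were taken at 0, 2, 4, 6, 8, 12 and 24 h, with growth controls in each run.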

Staphylococcus aureus [15] = assay: Bactericidal activity against Staphylococcus aureus E19977 assessed as log reduction in cfu at 2 mg/liter upto 24 hrs by time-kill study; type: functional; summary of the method: as §3
Staphylococcus aureus [16] = assay: Bactericidal activity against Staphylococcus aureus E19977 assessed as log reduction in cfu at 1.5 mg/liter upto 24 hrs by time-kill study; type: functional; summary of the method: as §3
Staphylococcus aureus [17] = assay: Bactericidal activity against Staphylococcus aureus E19977 assessed as log reduction in cfu at 20 mg/liter upto 24 hrs by time-kill study; type: functional
Summary of the method: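 In vitro kinetic model: exponential-phase bacteria at a final 10^6.3 CFU/ml were exposed to a starting concentration set to the human free peak level. Elimination followed the simulated human half-life. Samples were taken at 0, 2, 4, 6, 8, 12 and 24 h and counted on 5% blood agar (detection limit 25 CFU/ml). Growth controls were included; n = 2.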

Staphylococcus aureus [18] = assay: Antibacterial activity against Staphylococcus aureus E19977 infected in NMRI mouse assessed as log reduction in bacterial cfu in peritoneum at 200 mg/kg, sc administered 2 hrs after infection measured after 4 hrs; type: functional, organism-based; design: dose 200 mg/kg
Summary of the method: (§4)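 Dose–response in i.p.-infected NMRI mice (mucin adjuvant). Single doses of 200, 60, 30, 20 or 10 mg/kg were given 2 h after inoculation, with 4–16 mice per group. Peritoneal wash was sampled 4 h later and split by lysostaphin/centrifugation into total, extra- and intracellular counts, then expressed as Δlog10 CFU/ml against log dose. Vehicle controls were plotted as 0.3 mg/kg. Hill fit (variable slope); static dose interpolated.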

Staphylococcus aureus [19] = assay: Antibacterial activity against Staphylococcus aureus E19977 infected in NMRI mouse assessed as log reduction in intracellular bacterial cfu in peritoneum at 200 mg/kg, sc administered 2 hrs after infection measured after 4 hrs; type: functional, organism-based; design: dose 200 mg/kg; summary of the method: as §4
Staphylococcus aureus [20] = assay: Antibacterial activity against Staphylococcus aureus E19977 infected in NMRI mouse assessed as log reduction in extracellular bacterial cfu in peritoneum at 200 mg/kg, sc administered 2 hrs after infection measured after 4 hrs; type: functional, organism-based; design: dose 200 mg/kg; summary of the method: as §4
[21] = Cmax in human at 1000 mg, im; type: ADME, organism-based; design: dose 1000 mg, route […]; conditions: in vivo
Serum [22] = assay: Protein binding in human serum at 1000 mg, im; type: ADME, cell-free
[23] = Half life in human at 1000 mg, im; type: ADME, organism-based; conditions: in vivo

SMILES: CC[C@H]1OC(=O)[C@H](C)[C@@H](O[C@H]2C[C@@](C)(OC)[C@@H](O)[C@H](C)O2)[C@H](C)[C@@H](O[C@@H]2O[C@H](C)C[C@H](N(C)C)[C@H]2O)[C@](C)(O)C[C@@H](C)CN(C)[C@H](C)[C@@H](O)[C@]1(C)O [AZITHROMYCIN]
- Activity (Staphylococcus aureus [1]): Active
- Activity (Staphylococcus aureus [2]): inactive
- Activity (Staphylococcus aureus [3]): inactive
- Activity (Staphylococcus aureus [4]): inactive
- Activity (Staphylococcus aureus [5]): inactive
- Activity (Staphylococcus aureus [6]): inactive
- Activity (Staphylococcus aureus [7]): inactive
- Activity (Staphylococcus aureus [8]): inactive
- Activity (Staphylococcus aureus [9]): inactive
- MIC (Staphylococcus aureus [10]): 0.5 µg/mL (≈ 0.668 µM)
- Cmax [11]: 1000 ng/mL
- Activity (Serum [12]): 50%
- half-life [13]: 10 h

SMILES: CO/N=C(\C(=O)N[C@@H]1C(=O)N2C(C(=O)O)=C(COC(N)=O)CS[C@H]12)c1ccco1 [CEFUROXIME]
- FC (Staphylococcus aureus [14]): 2
- FC (Staphylococcus aureus [15]): 2
- FC (Staphylococcus aureus [16]): 2
- FC (Staphylococcus aureus [17]): >2
- Activity (Staphylococcus aureus [2]): inactive
- Activity (Staphylococcus aureus [3]): inactive
- Activity (Staphylococcus aureus [4]): inactive
- Activity (Staphylococcus aureus [5]): inactive
- Activity (Staphylococcus aureus [6]): inactive
- Activity (Staphylococcus aureus [18]): Active
- Activity (Staphylococcus aureus [19]): inactive
- Activity (Staphylococcus aureus [20]): Active
- MIC (Staphylococcus aureus [10]): 2 µg/mL (≈ 4.71 µM)
- Cmax [21]: 26000 ng/mL
- Activity (Serum [22]): 30%
- half-life [23]: 1.5 h
